Measurements published in article PMC10357533 (ACS Omega, 2023).
Converted amounts (≈) assume the structure as drawn. “Also recorded” adds a separate entry of the source.

Assays:
M. separata = conditions: at 5 μg/mL concentration; cited from earlier work
[1] = biological target: electric eel (Electrophorus electricus) AChE (Electrophorus electricus, UniProt O42275); assay: Acetylcholinesterase; type: biochemical; conditions: for inhibition at 4 µg/mL / inhibition at 20 µg/mL / inhibition at 100 µg/mL / inhibition at 250 µg/mL: read-out: AChE inhibitory activity
Procedure, shortened: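 Electric eel AChE (0.25 IU/mL) was mixed with pH 8 phosphate buffer and test compound solution (500, 100, 20 or 4 μg/mL, diluted in water from DMSO stock) and held 15 min at 25 °C. DTNB (2.5 mM) and acetylthiocholine iodide (2.5 mM) were added, followed by 10 min more at 25 °C. Absorbance was read at 405 nm. Galantamine was the positive control, run in triplicate plates.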

Aedes aegypti larvae = assay: Mosquito larvicidal assay; type: in vivo; conditions: for LC90: (95% confidence limits); for LC50: Aedes aegypti
Procedure, shortened: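 Larvae came from later generations of a wild-derived Ae. aegypti colony kept at 25 ± 2 °C, 65–75% RH and 12:12 h light/dark. Twenty larvae per 150 mL of test solution were exposed at 100 down to 1.5625 μg/mL (twofold steps plus 75), with DMSO as vehicle. Controls were permethrin and DMSO (1 mL/150 mL). Mortality was scored at 24–96 h over four independent experiments.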

[2] = Solubility of compounds for larvicidal testing; type: physicochemical; conditions: larvicidal test, compounds dissolved in DMSO
Plutella xylostella = conditions: at 500 μg/mL; cited from earlier work
Anopheles arabiensis = conditions: compared with temephos; cited from earlier work

electric eel (Electrophorus electricus) AChE, sequence (O42275 24-633): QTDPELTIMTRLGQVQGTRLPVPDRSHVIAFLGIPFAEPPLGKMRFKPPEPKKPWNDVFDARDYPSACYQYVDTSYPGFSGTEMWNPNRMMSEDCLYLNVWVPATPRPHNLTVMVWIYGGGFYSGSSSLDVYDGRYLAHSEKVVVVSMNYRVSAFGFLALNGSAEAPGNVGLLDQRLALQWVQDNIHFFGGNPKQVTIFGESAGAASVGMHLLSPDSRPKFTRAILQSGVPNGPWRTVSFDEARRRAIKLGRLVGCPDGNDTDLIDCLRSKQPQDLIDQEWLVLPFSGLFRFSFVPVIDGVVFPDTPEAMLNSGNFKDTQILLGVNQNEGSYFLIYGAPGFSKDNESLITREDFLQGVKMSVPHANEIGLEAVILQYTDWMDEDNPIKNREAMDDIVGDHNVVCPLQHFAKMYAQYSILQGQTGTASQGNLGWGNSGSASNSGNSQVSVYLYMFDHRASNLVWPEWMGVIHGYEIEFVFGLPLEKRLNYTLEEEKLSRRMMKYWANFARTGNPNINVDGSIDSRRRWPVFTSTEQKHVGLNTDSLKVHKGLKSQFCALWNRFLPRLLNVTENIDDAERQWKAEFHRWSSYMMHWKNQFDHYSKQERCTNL

Compound	IC50 [1]	inhibition at 4 µg/mL [1]	inhibition at 20 µg/mL [1]	inhibition at 100 µg/mL [1]	inhibition at 250 µg/mL [1]	LC90 (Aedes aegypti larvae; 24 h exposure)	LC90 (Aedes aegypti larvae; 48 h exposure)	LC90 (Aedes aegypti larvae; 72 h exposure)	LC50 (Aedes aegypti larvae; 24 h)	LC50 (Aedes aegypti larvae; 48 h)	LC50 (Aedes aegypti larvae; 72 h)	LC50 (Aedes aegypti larvae; 96 h)	further results
Cc1cc(Cl)cc2c1NC(c1cc(Br)nn1-c1ncccc1Cl)N(C)C2=O (centres unmarked) [2-(3-bromo-1-(3-chloropyridine-)-2-yl)-1H-pyrazol-5-yl-6-chloro-3,8-dimethyl-2,3-dihydroquinazolin-4(1H)-one]													mortality (M. separata): 80%
Cc1nc2ccccc2c(=O)n1CC(=O)Nc1ccc(Br)cc1 [4a, N-(4-Bromophenyl)-2-(2-methyl-4-oxoquinazolin-3(4H)-yl)acetamide]	714 µM	3.75%	14%	28.6%	48.5%	8.528 (7.729–9.730) μg/mL	6.396 (5.755–7.334) μg/mL	5.273 (4.620–6.340) μg/mL	5.82 mg/L (≈ 15.6 µM)	3.66 mg/L (≈ 9.84 µM)	2.26 mg/L (≈ 6.07 µM)	1.49 mg/L (≈ 3.99 µM)	LC90 (Aedes aegypti larvae; 96 h exposure): 4.470 (3.864–5.530) μg/mL
Cc1nc2ccccc2c(=O)n1CC(=O)Nc1ccc(Cl)cc1 [4b, N-(4-Chlorophenyl)-2-(2-methyl-4-oxoquinazolin-3(4H)-yl)acetamide]	500 µM	18.1%	26.6%	34.7%	72.9%	31.11 (26.90–37.20) μg/mL	7.610 (6.607–9.160) μg/mL	6.945 (6.055–8.327) μg/mL	12.7 mg/L (≈ 38.7 µM)	3.64 mg/L (≈ 11.1 µM)	3.48 mg/L (≈ 10.6 µM)		
Cc1nc2ccccc2c(=O)n1CC(=O)Nc1cccc(Cl)c1 [4c, N-(3-Chlorophenyl)-2-(2-methyl-4-oxoquinazolin-3(4H)-yl)acetamide]	231 µM	15.4%	29.3%	56.5%	97.8%				15.1 mg/L (≈ 45.9 µM)	10.1 mg/L (≈ 30.8 µM)	4.42 mg/L (≈ 13.5 µM)	1.8 mg/L (≈ 5.49 µM)	
Cc1nc2ccccc2c(=O)n1CC(=O)Nc1ccccc1Cl [4d, N-(2-Chlorophenyl)-2-(2-methyl-4-oxoquinazolin-3(4H)-yl)acetamide]	462 µM	7.58%	19.2%	36.5%	70.3%				52.4 mg/L (≈ 160 µM)	22.7 mg/L (≈ 69.3 µM)	4.2 mg/L (≈ 12.8 µM)		
COc1ccc(NC(=O)Cn2c(C)nc3ccccc3c2=O)cc1 [4e, N-(4-Methoxyphenyl)-2-(2-methyl-4-oxoquinazolin-3(4H)-yl)acetamide]						25.81 (21.16–33.50) μg/mL	16.26 (12.95–22.06) μg/mL	12.27 (9.67–17.09) μg/mL	9.25 mg/L (≈ 28.6 µM)	4.27 mg/L (≈ 13.2 µM)	2.76 mg/L (≈ 8.52 µM)	1.28 mg/L (≈ 3.96 µM)	LC90 (Aedes aegypti larvae; 96 h exposure): 7.414 (5.780–10.598) μg/mL
Cc1ccc(NC(=O)Cn2c(C)nc3ccccc3c2=O)cc1 [4f, 2-(2-Methyl-4-oxoquinazolin-3(4H)-yl)-N-(p-tolyl)acetamide]	186 µM	17.6%	34.2%	62.8%	98.9%	14.67 (13.22–16.69) μg/mL	14.33 (12.51–17.09) μg/mL	11.29 (9.56–14.17) μg/mL	8.67 mg/L (≈ 28.2 µM)	5.92 mg/L (≈ 19.3 µM)	2.08 mg/L (≈ 6.78 µM)		
Cc1ccccc1NC(=O)Cn1c(C)nc2ccccc2c1=O [4g, 2-(2-Methyl-4-oxoquinazolin-3(4H)-yl)-N-(o-tolyl)acetamide]	488 µM	-1.33%	13.4%	34.6%	73.1%								solubility [2]: insoluble; also recorded: not soluble
Cc1nc2ccccc2c(=O)n1CC(=O)Nc1ccccc1 [4h, 2-(2-Methyl-4-oxoquinazolin-3(4H)-yl)-N-phenylacetamide]												> 50 mg/L	LC90 (Aedes aegypti larvae; 96 h exposure): >50 (96 h) μg/mL; larvicidal activity (in words) (Aedes aegypti larvae; compared with the other compounds): less activity
Cc1nc2ccccc2c(=O)n1CC(=O)Nc1ccc([N+](=O)[O-])cc1 [4i, 2-(2-Methyl-4-oxoquinazolin-3(4H)-yl)-N-(4-nitrophenyl)acetamide]	454 µM	2.5%	6.08%	35.5%	75.6%								solubility [2]: insoluble; also recorded: not soluble
Clc1cc(Cl)c2ncnc(SCc3ccc(Cl)nc3)c2c1 [6,8-dichloro-4-(((6-chloropyridine-3-yl)methyl)thio)quinazoline]													mortality rate (Plutella xylostella): 85%
COC(=O)C1=C(C)Nc2nc3ccc(I)cc3c(=O)n2C1c1ccc(Cl)cc1 (centres unmarked) [methyl 4-(4-chlorophenyl)-8-iodo-2-methyl-6-oxo-1,6-dihydro-4H-pyrimido[2,1-b]quinazoline-3-carboxylate]													larvicidal activity (in words) (Anopheles arabiensis): significantly stronger than temephos
CC1(C)C(C=C(Cl)Cl)C1C(=O)OCc1cccc(Oc2ccccc2)c1 (centres unmarked) [permethrin, reference compound]						0.00246 (0.00192–0.00344) μg/mL			0.000643 mg/L (≈ 0.00164 µM)				
